What all share (type): physicochemical
Series [1] can be described thus: Antioxidant activity assessed as inhibition of superoxide induced reduction of NBT measured for 2 mins by UV-visible spectrophotometric method. The settings on record: for inhibition (INH): 2 min. A digest of the protocol:
(§1)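 Superoxide produced by the NADH/PMS/O2 system at room temperature. NBT reduction followed at 560 nm over 2 min. Compounds in DMSO at final 25–200 μM. IC50 from % inhibition vs concentration curves, at least four independent experiments in triplicate. The single-concentration line is % inhibition at the top concentration.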

Series [2] can be described thus: Antioxidant activity assessed as inhibition of H2O2 induced lucigenin oxidation at 37 degC. The method in brief: (§2)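 H2O2 scavenging by chemiluminescence: H2O2-induced lucigenin oxidation, signal recorded immediately after the plate enters the reader. Compounds in DMSO at final 31.25–1000 μM, 37 °C. IC50 from % inhibition vs concentration curves (5–7 concentrations in triplicate, at least four independent experiments). Single-concentration line gives % effect at the top concentration. Quercetin as positive control.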

A short description of series [3]: Antioxidant activity assessed as inhibition of HOCl-induced oxidation of DHR to rhodamine 123 at 37 degC by fluorimetric method. The method in brief: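 HOCl made daily by adjusting 1% NaOCl to pH 6.2 with 10% H2SO4. HOCl-induced DHR oxidation to rhodamine 123 read immediately at ex 480/em 528 nm, 37 °C. Compounds in ethanol, final 6.25–400 μM. IC50 from inhibition curves, 5–7 concentrations in triplicate, ≥4 independent experiments.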

Series [4] in a line: Antioxidant activity assessed as inhibition of singlet oxygen induced oxidation of non-fluorescent DHR to fluorescent rhodamine 123 at 37 degC measured after 30 mins by fluorimetric method. The settings on record: for inhibition (INH): 0.5 h. A digest of the protocol:
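Singlet oxygen generated by thermal decomposition of NDPO2 at 37 °C. DHR oxidation to rhodamine 123 read fluorimetrically after 30 min incubation. Compounds in DMSO, final 0.3125–20 μM for chromones and 0.625–80 μM for xanthones. IC50 from % inhibition curves, 5–7 concentrations in triplicate, ≥4 independent experiments.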

Series [5] is described as follows: Antioxidant activity assessed as inhibition of NO-induced oxidation of non-fluorescent DAF-2 to the fluorescent triazolofluorescein after 30 mins by fluorimetric method. The settings on record: for inhibition (INH): 0.5 h. A digest of the protocol: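 •NO released from NOC-5; oxidation of DAF-2 to DAF-2T read fluorimetrically (ex 485/em 528 nm) after 30 min at 37 °C. Compounds in DMSO at final 0.25–8 μM. IC50 derived from % inhibition vs concentration curves, 5–7 concentrations in triplicate, at least four independent experiments.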

Series [6] is described as follows: Antioxidant activity assessed as inhibition of peroxynitrite induced oxidation of the non-fluorescent dihydrorhodamine 123 to the fluorescent rhodamine 123 after 2 mins by fluorimetric method. The settings on record: for inhibition (INH): 2 min. A digest of the protocol: (§3)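 Peroxynitrite (synthesized in-house) oxidizes DHR to rhodamine 123; fluorescence read after 2 min at 37 °C. Compounds in DMSO at final 0.156–5 μM. A parallel set was run with 25 mM NaHCO3 to mimic physiological CO2. IC50 from inhibition curves, 5–7 concentrations in triplicate, ≥4 independent experiments.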

Series [7] is described as follows: Antioxidant activity assessed as inhibition of peroxynitrite induced oxidation of the non-fluorescent dihydrorhodamine 123 to the fluorescent rhodamine-123 in presence of NaHCO3 after 2 mins by fluorimetric method. The method in brief: as §3
A short description of series [8]: Antioxidant activity assessed as inhibition of superoxide induced reduction of NBT measured for 2 mins at 200 uM by UV-visible spectrophotometric method. The method in brief: as §1
Series [9] in a line: Antioxidant activity assessed as inhibition of H2O2 induced lucigenin oxidation at 1000 uM at 37 degC. A digest of the protocol: as §2

A word on the IC50: it is the concentration needed to halve the response being measured.

The structures appear in SMILES notation.

`O=c1cc(/C=C/C=C/c2ccc(O)c(O)c2)oc2cccc(O)c12`: the IC50 entry was “ND(Insoluble)” in series [1]; 125 µM in [2]; 94 µM in [3]; 1100 nM in [4]; 1230 nM in series [5]; 340 nM in series [6]. Moreover, the IC50 in [7] turned out to be 400 nM. Moreover, the “inhibition (INH)” value in series [2], in series [3], in series [4], in series [5] and in series [6] was “Dose-dependent effect” in each case.
For the compound `O=c1c2c(O)cccc2oc2cccc(-c3ccc(O)c(O)c3)c12`, the “inhibition (INH)” value in series [1], in [2], in series [3], in series [4], in series [5] and in series [6] was “Dose-dependent effect” each time. Also, the IC50 in series [1] (read-out: IC50) came to 80 µM; in series [2], 658 µM; in series [3] it was 96 µM; in series [4] it was 10000 nM; in series [5], 1500 nM; in series [6], 570 nM. The 50% inhibitory concentration (IC50) in series [7] is 560 nM.
In the case of `O=c1c2ccc(O)cc2oc2cccc(-c3ccc(O)c(O)c3)c12`, the “inhibition (INH)” value in series [1], in [2], in [3], in series [4], in [5] and in series [6] was “Dose-dependent effect” each time. The IC50 in [1] (read-out: IC50) came to 61 µM; in series [2], 518 µM; in series [3], 31 µM; in [4], 7300 nM; in [5], 1080 nM; in series [6], 390 nM. For the same compound, the IC50 in [7] turned out to be 660 nM.
Take `O=c1cc(/C=C/C=C/c2ccc(O)c(O)c2)oc2ccccc12`: the 50% inhibitory concentration (IC50) entry was “ND(Insoluble)” in series [1]; 143 µM in series [2]; 32 µM in [3]; 1300 nM in [4]; 820 nM in [5]; 330 nM in series [6]. Besides, the 50% inhibitory concentration (IC50) in series [7] was found to be 340 nM. The “inhibition (INH)” value in series [2], in series [3], in [4], in series [5] and in series [6] was “Dose-dependent effect” each time.
For `O=c1c(O)c(-c2ccc(O)c(O)c2)oc2cc(O)cc(O)c12` [QUERCETIN], the IC50 in series [1] (read-out: IC50) was 60 µM; in series [2] it was 1340 µM; in series [3] it was 2.4 µM; in [4], 1500 nM; in series [5] it was 770 nM; in [6], 450 nM. In [7], the IC50 was found to be 680 nM.
Regarding `O=c1cc(/C=C/C=C/c2ccc(O)c(O)c2)oc2cc(O)ccc12`, the “inhibition (INH)” value in series [8] is given as 36%; in [2] it was “Dose-dependent effect”; in series [3], “Dose-dependent effect”; in series [4] it was “Dose-dependent effect”; in [5], “Dose-dependent effect”; in series [6] it was “Dose-dependent effect”. The IC50 in series [2] amounted to 121 µM; in [3] it was 17 µM; in series [4], 1600 nM; in series [5], 1420 nM; in series [6], 290 nM; in series [7] it was 300 nM.
Turning to `O=c1c2ccccc2oc2cccc(-c3ccc(O)c(O)c3)c12`, the “inhibition (INH)” value in [1] is given as “Dose-dependent effect”; in series [9], 12%; in series [3], “Dose-dependent effect”; in [4], “Dose-dependent effect”; in series [5], “Dose-dependent effect”; in [6] it was “Dose-dependent effect”. The IC50 in series [1] (read-out: IC50) turned out to be 55 µM; in series [3], 158 µM; in [4], 4400 nM; in series [5] it was 1990 nM; in series [6] it was 510 nM; in series [7], 350 nM.

The record behind these values is ChEMBL document CHEMBL3792332, “Novel chromone and xanthone derivatives: Synthesis and ROS/RNS scavenging activities” (Eur J Med Chem, 2016).
